Columns and labels:
Plasmodium falciparum [1] = assay: Antiplasmodial activity against drug-sensitive Plasmodium falciparum 3D7 ring stage forms assessed as inhibition of parasite growth after 72 hrs by DAPI staining-based confocal microscopic analysis; type: functional, organism-based; conditions: 3D7, 72 h
[2] = Cytotoxicity against HEK293 cells assessed as growth inhibition after 72 hrs by resazurin dye-based fluorescence assay relative to control; type: cell-based; set-up: concentration or dose not given beside the values; conditions: human, read-out: GI
Outline: (§1)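 HEK293 cells kept in DMEM with 10% FBS. Exposed to compound for 72 h at 37 °C, 5% CO2; 16-point dose-response, 40 μM to 0.4 nM final, three concentrations per log, from 10 mM DMSO stocks. Medium then replaced with 44 μM resazurin; fluorescence read after 5−6 h (ex/em 530/595 nm). Data normalized to puromycin (5 μM) and 0.4% DMSO controls; IC50 from four-parameter logistic fit.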

HEK293 = assay: Cytotoxicity against HEK293 cells after 72 hrs by resazurin dye-based fluorescence assay; type: cell-based; conditions: Homo sapiens, HEK293, 72 h; outline: as §1
[3] = Selectivity ratio of IC50 for Plasmodium falciparum Dd2 ring stage forms to IC50 for Plasmodium falciparum 3D7 ring stage forms; type: functional
Outline: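 Sixteen-point dose-response, 40 μM to 0.4 nM final. Fit is four-parameter logistic on percent inhibition normalized to puromycin (5 μM) and 0.4% DMSO. Ratio is Dd2 IC50 over 3D7 IC50.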

[4] = Selectivity index, ratio of IC50 for HEK293 cells to IC50 for drug-sensitive Plasmodium falciparum 3D7 ring stage forms; type: toxicity; conditions: human; read-out: Ratio IC50
Plasmodium falciparum [5] = assay: Antiplasmodial activity against drug-resistant Plasmodium falciparum Dd2 ring stage forms assessed as inhibition of parasite growth after 72 hrs by DAPI staining-based confocal microscopic analysis; type: functional, organism-based; conditions: Dd2, 72 h
Outline: (§2)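 Compounds from 10 mM DMSO stocks, 16-point dose-response, 40 μM to 0.4 nM final. Incubation 72 h at 37 °C, 90% N2/5% CO2/5% O2. DAPI stain, confocal imaging. Percent inhibition normalized to puromycin 5 μM and 0.4% DMSO controls; IC50 by four-parameter logistic fit.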

Plasmodium falciparum [6] = assay: Antiplasmodial activity against drug-sensitive Plasmodium falciparum 3D7 ring stage forms assessed as inhibition of parasite growth at 40 uM after 72 hrs by DAPI staining-based confocal microscopic analysis; type: functional; conditions: 3D7, 72 h, read-out: GI
Outline: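 Exposed to compound for 72 h at 37 °C under 90% N2/5% CO2/5% O2. DAPI staining followed by confocal imaging. Percent inhibition normalized to puromycin (5 μM) and 0.4% DMSO controls.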

Plasmodium falciparum [7] = assay: Antiplasmodial activity against drug-resistant Plasmodium falciparum Dd2 ring stage forms assessed as inhibition of parasite growth at 40 uM after 72 hrs by DAPI staining-based confocal microscopic analysis; type: functional; conditions: Dd2, 72 h, read-out: GI; outline: as §2

CCc1nc(N)nc(N)c1-c1ccc(Cl)cc1 [PYRIMETHAMINE]
IC50 (Plasmodium falciparum [1]): 7.7 nM | inhibition at 72 h [2]: 52%

COc1ccc2nc3cc(Cl)ccc3c(Nc3cc(CN4CCCC4)c(O)c(CN4CCCC4)c3)c2n1 [PYRONARIDINE]
IC50 (HEK293): 1990 nM | IC50 (Plasmodium falciparum [1]): 8.2 nM | Ratio IC50 [3]: 1.3 | selectivity ratio [4]: 246 | IC50 (Plasmodium falciparum [5]): 11 nM

COc1ccc(C[C@H](N)C(=O)N[C@H]2[C@@H](O)[C@H](n3cnc4c(N(C)C)ncnc43)O[C@@H]2CO)cc1 [PUROMYCIN]
IC50 (HEK293): 694 nM | IC50 (Plasmodium falciparum [1]): 70.2 nM | Ratio IC50 [3]: 1.1 | selectivity ratio [4]: 9.9 | IC50 (Plasmodium falciparum [5]): 74.7 nM

CCN(CC)CCCC(C)Nc1ccnc2cc(Cl)ccc12 (stereo not drawn) [CHLOROQUINE]
inhibition at 72 h [2]: 53.2%

COc1c(CC=C(C)C)c2c(c(O)c1C(C)=O)[C@H](CC(C)C)[C@H]1C(=O)C(C(C)=O)=C3O[C@@H](C(C)(C)O)C[C@@]3(O)[C@@]1(O)O2
IC50 (Plasmodium falciparum [1]): 2700 nM | Ratio IC50 [3]: 1.7 | inhibition at 72 h [2]: 80.7% | IC50 (Plasmodium falciparum [5]): 4700 nM

C[C@H]1[C@@H](O)O[C@@H]2O[C@@]3(C)CC[C@H]4[C@H](C)CC[C@@H]1[C@@]24OO3 [ARTENIMOL]
Ratio IC50 [3]: 1.8 | inhibition at 72 h [2]: 41.1%

COc1c(CC=C(C)C)c(O)c(C=O)c(O)c1C(C)=O [ACRONYCULATIN A]
inhibition of growth at 40 µM (Plasmodium falciparum [6]): 37.5% | inhibition of growth at 40 µM (Plasmodium falciparum [7]): 19.8% | inhibition at 72 h [2]: 7.4%

C[C@H]1[C@H](OC(=O)CCC(=O)O)O[C@@H]2O[C@@]3(C)CC[C@H]4[C@H](C)CC[C@@H]1[C@@]24OO3 [ARTESUNATE]
inhibition at 72 h [2]: 62.5% | IC50 (Plasmodium falciparum [5]): 3.3 nM

COc1c(CC=C(C)C)c(O)cc(O)c1C(C)=O
IC50 (Plasmodium falciparum [1]): 1800 nM | Ratio IC50 [3]: 1.7 | inhibition at 72 h [2]: 79.1% | IC50 (Plasmodium falciparum [5]): 3100 nM

Source: ChEMBL document CHEMBL4480447, “Acrotrione: An Oxidized Xanthene from the Roots of Acronychia pubescens” (J Nat Prod, 2019)
